Assays:
[1] = tested on: Adenosine A2 receptor (Homo sapiens), P29275+P29274 [W246A]; assay: Displacement of [3H]ZM-241,385 from human N-terminal FLAG-tagged adenosine A2A receptor W246A 6.48 mutant expressed in HEK293 cell membrane assessed as radioligand binding at 10 uM by microbeta scintillation counting method relative to control; assay type: cell membranes
Outline: (§1)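 Membranes from HEK293 cells stably expressing hA2AAR-WT (15 µg protein) or transiently expressing W246A mutant (4 µg; harvested 48 h post-transfection), ADA-treated. Incubated 2 h at 25 °C in 50 mM Tris-HCl pH 7.4 with 2.5 nM [3H]ZM-241,385 ± 10 µM test compound; filtration, scintillation counting. 100% = no compound; 0% = nonspecific (100 µM NECA for WT, 10 µM ZM-241,385 for mutant). Means of ≥3 independent assays in duplicate.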

Adenosine receptor A2a [2] = biological target: T1, Adenosine receptor A2a (Homo sapiens, UniProt P29274); assay: Displacement of [3H]ZM-241,385 from human N-terminal FLAG-tagged adenosine A2A receptor expressed in HEK293 cell membrane assessed as radioligand binding at 10 uM by microbeta scintillation counting method relative to control; assay type: cell membranes; outline: as §1
T1 sequence (P29274 whole entry): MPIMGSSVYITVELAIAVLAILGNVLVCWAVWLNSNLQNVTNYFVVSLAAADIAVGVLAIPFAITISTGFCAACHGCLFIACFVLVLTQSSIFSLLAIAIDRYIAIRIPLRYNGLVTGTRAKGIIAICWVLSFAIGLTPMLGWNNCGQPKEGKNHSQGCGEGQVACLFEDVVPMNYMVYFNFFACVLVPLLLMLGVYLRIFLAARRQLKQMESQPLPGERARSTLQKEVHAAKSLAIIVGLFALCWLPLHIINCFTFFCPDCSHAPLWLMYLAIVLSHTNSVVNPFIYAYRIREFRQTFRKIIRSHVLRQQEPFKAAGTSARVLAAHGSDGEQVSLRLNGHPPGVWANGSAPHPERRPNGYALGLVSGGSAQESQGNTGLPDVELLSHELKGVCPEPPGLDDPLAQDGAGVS

Adenosine receptor A2a [3] = biological target: T1, Adenosine receptor A2a; assay: Displacement of [3H]ZM-241,385 from human N-terminal FLAG-tagged adenosine A2A receptor expressed in HEK293 cell membrane assessed as radioligand residence time at 100 uM by microbeta scintillation counting method; assay type: cell membranes
Outline: (§2)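 Dissociation assay on HEK293 membranes (WT stable, 15 µg; W246A transient, 4 µg). Preequilibration with 2.5 nM [3H]ZM-241,385 for 1 h at 4 °C. Dissociation started with 100 µM NECA ± 100 µM compound (WT, times over 180 min) or 10 µM ZM-241,385 ± 10 µM compound (mutant, over 30 min). Filtration, scintillation counting. One-phase dissociation fit gave residence time versus control. ≥3 assays in duplicate.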

[4] = tested on: Adenosine A2 receptor (Homo sapiens), P29275+P29274 [W246A]; assay: Displacement of [3H]ZM-241,385 from human N-terminal FLAG-tagged adenosine A2A receptor W246A 6.48 mutant expressed in HEK293 cell membrane assessed as radioligand residence time at 10 uM by microbeta scintillation counting method; assay type: cell membranes; outline: as §2
HEK293 = assay: Ratio of IC50 for human N-terminal FLAG-tagged adenosine A2A receptor expressed in HEK293 cell membrane to IC50 for human N-terminal FLAG-tagged adenosine A2A receptor W246A 6.48 mutant expressed in HEK293 cell membrane; assay type: cell-based
Outline: (§3)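 Competition binding to ADA-treated HEK293 membranes, WT receptor stably expressed (15 µg protein) or W246A mutant transiently expressed (4 µg). 2.5 nM [3H]ZM-241,385 with increasing compound concentrations, 2 h at 25 °C in 50 mM Tris-HCl pH 7.4. Filtration and scintillation counting. IC50 from a one-site fit. Nonspecific binding: 100 µM NECA (WT) or 10 µM ZM-241,385 (mutant). ≥3 independent assays in duplicate. Fold change = WT IC50 / mutant IC50.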

Adenosine receptor A2a [5] = biological target: T1, Adenosine receptor A2a; assay: Displacement of [3H]ZM-241,385 from human N-terminal FLAG-tagged adenosine A2A receptor expressed in HEK293 cell membrane assessed as decrease in radioligand residence time at 100 uM by microbeta scintillation counting method relative to control; assay type: cell membranes; outline: as §2
Adenosine receptor A2a [6] = biological target: T1, Adenosine receptor A2a; assay: Displacement of [3H]ZM-241,385 from human N-terminal FLAG-tagged adenosine A2A receptor expressed in HEK293 cell membrane by microbeta scintillation counting method; assay type: cell membranes; outline: as §3
[7] = tested on: Adenosine A2 receptor (Homo sapiens), P29275+P29274 [W246A]; assay: Displacement of [3H]ZM-241,385 from human N-terminal FLAG-tagged adenosine A2A receptor W246A 6.48 mutant expressed in HEK293 cell membrane assessed as decrease in radioligand residence time at 10 uM by microbeta scintillation counting method relative to control; assay type: cell membranes; outline: as §2
Adenosine A2 receptor = Adenosine A2 receptor (Homo sapiens, UniProt P29275+P29274, W246A); assay: Displacement of [3H]ZM-241,385 from human N-terminal FLAG-tagged adenosine A2A receptor W246A 6.48 mutant expressed in HEK293 cell membrane by microbeta scintillation counting method; assay type: cell membranes; outline: as §3

With `Cc1ccc(S(=O)(=O)NCCNc2nc(N)c(C(=O)NC(=N)N)nc2Cl)cc1` the Activity [1] was 32% and the Activity (Adenosine receptor A2a [2]) was 85%.
Work on `COc1cccc(CCNc2nc(N)c(C(=O)N=C(N)N)nc2Cl)c1.Cl` yielded a TIME (Adenosine receptor A2a [3]) of 0.7 h, a TIME [4] of 0.0133 h and a Ratio IC50 (HEK293) of 32. The fold change (FC) (Adenosine receptor A2a [5]) was 1.5, the Activity [1] was 5.4% and the Activity (Adenosine receptor A2a [2]) was 41%. For the same molecule, the IC50 (Adenosine receptor A2a [6]) was 8.1 µM, the fold change (FC) [7] was 3.4 and the IC50 (Adenosine A2 receptor) was 0.25 µM.
`NC(N)=NC(=O)c1nc(Cl)c(NCCc2ccc(OC(F)(F)F)cc2)nc1N` was tested, and the Activity [1] was 5.2% and the Activity (Adenosine receptor A2a [2]) was 63%.
`C=CCOc1ccc(CCNc2nc(N)c(C(=O)N=C(N)N)nc2Cl)cc1` gave an Activity [1] of 2.2% and an Activity (Adenosine receptor A2a [2]) of 43%.
`NC(N)=NC(=O)c1nc(Cl)c(NCCc2ccc([N+](=O)[O-])cc2)nc1N` gave an Activity [1] of 5.8% and an Activity (Adenosine receptor A2a [2]) of 68%.
Work on `N=C(N)NC(=O)c1nc(Cl)c(NCC(=O)O)nc1N` yielded an Activity [1] of 111% and an Activity (Adenosine receptor A2a [2]) of 88%.
For `N#CCCNc1nc(N)c(C(=O)NC(=N)N)nc1Cl`, the Activity [1] was 17% and the Activity (Adenosine receptor A2a [2]) was 65%.
With `NC(N)=NC(=O)c1nc(Cl)c(NCCc2ccc(Cl)cc2)nc1N` the Activity [1] was 32% and the Activity (Adenosine receptor A2a [2]) was 92%.
`Cc1ccc(CCNc2nc(N)c(C(=O)N=C(N)N)nc2Cl)cc1` showed an Activity [1] of 2.1% and an Activity (Adenosine receptor A2a [2]) of 50%.
`CCOC(=O)CCNc1nc(N)c(C(=O)NC(=N)N)nc1Cl` was tested, and the Activity [1] was 48% and the Activity (Adenosine receptor A2a [2]) was 87%.
`N=C(N)NC(=O)c1nc(Cl)c(NCCC(=O)O)nc1N` was tested, and the Activity [1] was 70% and the Activity (Adenosine receptor A2a [2]) was 96%.
With `N=C(N)NC(=O)c1nc(Cl)c(NCc2ccccc2)nc1N` the Activity [1] was 21% and the Activity (Adenosine receptor A2a [2]) was 77%.
`N=C(N)NC(=O)c1nc(Cl)c(NCCSCc2ccccc2)nc1N` gave an Activity [1] of 35% and an Activity (Adenosine receptor A2a [2]) of 84%.
With `N=C(N)NC(=O)c1nc(Cl)c(NCc2ccncc2)nc1N` the Activity [1] was 73% and the Activity (Adenosine receptor A2a [2]) was 87%.
With `NC(N)=NC(=O)c1nc(Cl)c(NCCc2ccc(OCc3ccccc3)cc2)nc1N` the Activity [1] was 4% and the Activity (Adenosine receptor A2a [2]) was 75%.
With `CCN(CC)CCNc1nc(N)c(C(=O)NC(=N)N)nc1Cl` the Activity [1] was 53% and the Activity (Adenosine receptor A2a [2]) was 85%.
Molecule `NC(N)=NC(=O)c1nc(Cl)c(NCCCc2ccccc2)nc1N` has an Activity [1] of 9% and an Activity (Adenosine receptor A2a [2]) of 60%.
`COc1ccc(CCNc2nc(N)c(C(=O)N=C(N)N)nc2Cl)cc1OC` gave an Activity [1] of 1.8% and an Activity (Adenosine receptor A2a [2]) of 51%.
`N=C(N)NC(=O)c1nc(Cl)c(NCc2ccc(F)cc2)nc1N` was tested, and the Activity [1] was 48% and the Activity (Adenosine receptor A2a [2]) was 96%.
`COc1ccc(CCNc2nc(N)c(C(=O)N=C(N)N)nc2Cl)cc1.Cl` was tested, and the TIME (Adenosine receptor A2a [3]) was 0.733 h, the TIME [4] was 0.0333 h and the Ratio IC50 (HEK293) was 37. The fold change (FC) (Adenosine receptor A2a [5]) was 1.5, the Activity [1] was -0.4% and the Activity (Adenosine receptor A2a [2]) was 31%. For the same molecule, the IC50 (Adenosine receptor A2a [6]) was 4.4 µM, the fold change (FC) [7] was 1.3 and the IC50 (Adenosine A2 receptor) was 0.12 µM.
`N=C(N)NC(=O)c1nc(Cl)c(NCCc2ccccc2)nc1N` was tested, and the Activity [1] was 1.1% and the Activity (Adenosine receptor A2a [2]) was 54%.
`N=C(N)NC(=O)c1nc(Cl)c(N2CCCCCC2)nc1N` [N,N-HEXAMETHYLENEAMILORIDE] was tested, and the TIME (Adenosine receptor A2a [3]) was 0.467 h, the TIME [4] was 0.0233 h and the Ratio IC50 (HEK293) was 19. The fold change (FC) (Adenosine receptor A2a [5]) was 2.2, the Activity [1] was 1.8% and the Activity (Adenosine receptor A2a [2]) was 30%. The IC50 (Adenosine receptor A2a [6]) was 5.1 µM, the fold change (FC) [7] was 1.9 and the IC50 (Adenosine A2 receptor) was 0.27 µM.
`N=C(N)NC(=O)c1nc(Cl)c(NCCS(=O)(=O)Cc2ccccc2)nc1N` was tested, and the Activity [1] was 18% and the Activity (Adenosine receptor A2a [2]) was 82%.
`N=C(N)NC(=O)c1nc(Cl)c(NCCNCc2ccccc2)nc1N` gave an Activity [1] of 65% and an Activity (Adenosine receptor A2a [2]) of 90%.
With `NC(N)=NC(=O)c1nc(Cl)c(NCCc2ccc(O)cc2)nc1N` the Activity [1] was 9.5% and the Activity (Adenosine receptor A2a [2]) was 72%.
For `CCCCOc1ccc(CCNc2nc(N)c(C(=O)N=C(N)N)nc2Cl)cc1`, the Activity [1] was 3.4% and the Activity (Adenosine receptor A2a [2]) was 66%.
`N=C(N)NC(=O)c1nc(Cl)c(N)nc1N` gave an Activity [1] of 11% and an Activity (Adenosine receptor A2a [2]) of 71%.
`N=C(N)NC(=O)c1nc(Cl)c(NCCc2nnn[nH]2)nc1N` was tested, and the Activity [1] was 101% and the Activity (Adenosine receptor A2a [2]) was 99%.
`NC(N)=NC(=O)c1nc(Cl)c(NC2Cc3ccccc3C2)nc1N` gave an Activity [1] of 6.6% and an Activity (Adenosine receptor A2a [2]) of 68%.
In the case of `CCOc1ccc(CCNc2nc(N)c(C(=O)N=C(N)N)nc2Cl)cc1.O=C(O)C(F)(F)F`, the TIME (Adenosine receptor A2a [3]) is reported as 0.667 h, the TIME [4] is reported as 0.0217 h and the Ratio IC50 (HEK293) is reported as 76. For the same molecule, the fold change (FC) (Adenosine receptor A2a [5]) was 1.5, the Activity [1] was 3.5% and the Activity (Adenosine receptor A2a [2]) was 27%. The IC50 (Adenosine receptor A2a [6]) was 3.4 µM, the fold change (FC) [7] was 2.1 and the IC50 (Adenosine A2 receptor) was 0.05 µM.
With `NC(N)=NC(=O)c1nc(Cl)c(NCCc2ccc(Cl)c(Cl)c2)nc1N` the Activity [1] was 11% and the Activity (Adenosine receptor A2a [2]) was 82%.
`N=C(N)NC(=O)c1nc(Cl)c(NCc2cccnc2)nc1N` showed an Activity [1] of 46% and an Activity (Adenosine receptor A2a [2]) of 71%.
`NC(N)=NC(=O)c1nc(Cl)c(NCCc2ccc(Br)cc2)nc1N` gave an Activity [1] of 4.8% and an Activity (Adenosine receptor A2a [2]) of 67%.
For `Cl.NC(N)=NC(=O)c1nc(Cl)c(NCCc2ccc3c(c2)OCO3)nc1N`, the TIME (Adenosine receptor A2a [3]) was 1.02 h, the TIME [4] was 0.02 h and the Ratio IC50 (HEK293) was 80. It also gave an Activity [1] of 1%, an Activity (Adenosine receptor A2a [2]) of 35% and an IC50 (Adenosine receptor A2a [6]) of 5.6 µM. For the same molecule, the fold change (FC) [7] was 2.3 and the IC50 (Adenosine A2 receptor) was 0.07 µM.
